Converted amounts (≈) assume the structure as drawn. The source made the active and inactive calls. The calls are words filed in the database; no cut-off is given here.
What was measured:
[1] = test system: Plasmodium cynomolgi; assay: Antimalarial activity against sporozoites stage of Plasmodium cynomolgi infected in Rhesus monkey assessed as delay in patency at 0.316 mg/kg/day, po administered one day before infection, on day of infection and one day post infection; format: functional
In short: (§1)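 Causal prophylaxis test in Rhesus monkeys inoculated with P. cynomolgi sporozoites, two monkeys per group. Drug was given orally on days −1, 0 and +1 relative to inoculation. Patency was the first day parasites were detected in blood smears, and the delay was counted against vehicle-treated controls.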

[2] = Metabolic stability of the compound in human liver microsomes assessed as half life at 1 uM by LC-MS analysis; format: ADME, Microsome
In short: (§2)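 Compound at 1 μM final (from 10 or 20 mM DMSO stocks) was incubated with 0.5 mg/mL pooled human or mouse liver microsomes. The mix held 1.3 mM NADP and 3.3 mM MgCl₂ in 0.1 M PBS pH 7.4, and the reaction was started with 1 U/mL G6PD. Incubation was at 37 °C with shaking, and samples were quenched with cold acetonitrile at 0, 10, 20, 30 and 60 min.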

[3] = Metabolic stability of the compound in mouse liver microsomes assessed as half life at 1 uM by LC-MS analysis; format: ADME, Microsome; in short: as §2
[4] = test system: Plasmodium falciparum; assay: Antimalarial activity against sporozoites stage of Plasmodium falciparum D6 after 3 days by microdilution technique; format: functional, organism-based; conditions: D6, 72 h, in the assay text read “blood stage” for “sporozoites stage”
In short: (§3)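 P. falciparum clones were tested in vitro using a modified semiautomated microdilution technique.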

[5] = test system: Plasmodium falciparum; assay: Antimalarial activity against […] of Plasmodium falciparum TM91C235 after for 3 days by microdilution technique; format: functional, organism-based; conditions: TM91C235, 72 h; in short: as §3
[6] = test system: Plasmodium falciparum; assay: Antimalarial activity against […] of Plasmodium falciparum W2 after for 3 days by microdilution technique; format: functional, organism-based; conditions: W2, 72 h; in short: as §3
[7] = test system: Plasmodium berghei; assay: Antimalarial activity against Plasmodium berghei in exoerythrocytic mouse model assessed as causal prophylaxis at 160 mg/kg/day, po administered one day before infection, on day of infection and one day post infection; format: functional, organism-based
In short: (§4)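 P. berghei sporozoite exoerythrocytic mouse model. Compound was ground and suspended in hydroxyethylcellulose plus Tween 80, then given po at several dose levels once daily: the day before, 4 h before, and the day after sporozoite inoculation. Mice alive on day 31 with no parasites in any blood film were scored as protected.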

[8] = test system: Plasmodium berghei; assay: Antimalarial activity against Plasmodium berghei in exoerythrocytic mouse model assessed as causal prophylaxis at 320 mg/kg/day, po administered one day before infection, on day of infection and one day post infection; format: functional, organism-based; in short: as §4
[9] = test system: Mus musculus; assay: Toxicity in exoerythrocytic mouse model assessed as reduction in body weight at 160 mg/kg/day, po administered one day before infection, on day of infection and one day post infection measured on day 31; format: organism-based; design: route oral; conditions: in vivo
[10] = test system: Mus musculus; assay: Toxicity against exoerythrocytic mouse model assessed as reduction in body weight at 320 mg/kg/day, po administered one day before infection, on day of infection and one day post infection measured up to 31 days; format: organism-based; design: route oral; conditions: in vivo, 744 h
[11] = Metabolic stability of the compound in rhesus monkey microsomes assessed as half life at 1 uM by LC-MS analysis; format: ADME, Macaca mulatta, Microsome
[12] = test system: Plasmodium cynomolgi; assay: Antimalarial activity against sporozoites stage of Plasmodium cynomolgi infected in Rhesus monkey assessed as delay in patency at 50 mg/kg/day, po administered one day before infection, on day of infection and one day post infection; format: functional; in short: as §1
[13] = test system: Plasmodium cynomolgi; assay: Antimalarial activity against sporozoites stage of Plasmodium cynomolgi infected in Rhesus monkey assessed as delay in patency at 1.78 mg/kg/day, po administered one day before infection, on day of infection and one day post infection; format: functional; in short: as §1

SMILES	Time [1]	half-life at 1 µM [2]	half-life at 1 µM [3]	IC50 [4]	IC50 [5]	IC50 [6]	Activity [7]	Activity [8]	Activity [9]	Activity [10]	half-life at 1 µM [11]	Time [12]	Time [13]
COc1cc(C)c2c(Oc3cccc(C(F)(F)F)c3)c(OC)cc(NC(C)CCCN)c2n1 (stereo not drawn) [TAFENOQUINE]	2 days												
CCC(CC)C(=O)N/C(=N/c1nccn1C(C)C)Nc1ccc(Cl)c(Cl)c1		> 60 min	> 60 min	1 µg/mL (≈ 2.44 µM)	2.9 µg/mL (≈ 7.07 µM)	0.3 µg/mL (≈ 0.731 µM)	inactive	inactive					
CC(C)N1CCN=C1/N=C(/Nc1ccc(Cl)c(Cl)c1)NC(C)(C)C		> 60 min	16.6 min	0.4 µg/mL (≈ 1.08 µM)		0.4 µg/mL (≈ 1.08 µM)	inactive		Toxic	Toxic			
CC(C)n1ccnc1/N=C(/NC(=O)Cc1ccccc1)Nc1ccc(Cl)c(Cl)c1		> 60 min	50.8 min	> 5 µg/mL	> 5 µg/mL	> 5 µg/mL	inactive	inactive					
CC(C)n1ccnc1/N=C(/NC(=O)OC(C)(C)C)Nc1ccc(Cl)c(Cl)c1		> 60 min	> 60 min	> 5 µg/mL	> 5 µg/mL	> 5 µg/mL							
CC(C)n1ccnc1/N=C(\NCC(C)(C)C)Nc1ccc(Cl)c(Cl)c1		32.9 min	10.8 min	1.4 µg/mL (≈ 3.66 µM)		0.9 µg/mL (≈ 2.35 µM)	inactive	inactive					
CC(C)C(=O)N/C(=N/c1nccn1Cc1ccccc1)Nc1ccc(Cl)c(Cl)c1		19.7 min	11 min	> 2 µg/mL	> 2 µg/mL	> 2 µg/mL	inactive	inactive					
CC(C)N1CCN=C1/N=C(/Nc1ccc(Cl)c(Cl)c1)NC12CC3CC(CC(C3)C1)C2		> 60 min	> 60 min	0.3 µg/mL (≈ 0.669 µM)	0.2 µg/mL (≈ 0.446 µM)	0.2 µg/mL (≈ 0.446 µM)							
CC(C)C(=O)N/C(=N/c1nccn1C(C)C)Nc1ccc(Cl)c(Cl)c1		> 60 min	> 60 min	2.5 µg/mL (≈ 6.54 µM)	2.2 µg/mL (≈ 5.75 µM)	1 µg/mL (≈ 2.62 µM)							
CC(C)N1CCN=C1/N=C(\N)Nc1ccc(Cl)c(Cl)c1		> 60 min	> 60 min	1.4 µg/mL (≈ 4.46 µM)	1.2 µg/mL (≈ 3.82 µM)	0.7 µg/mL (≈ 2.23 µM)					36.3 min		
CC(C)N1CCN=C1/N=C(/Nc1ccc(Cl)c(Cl)c1)N1CCCCC1		> 60 min	21.5 min	0.4 µg/mL (≈ 1.05 µM)	0.3 µg/mL (≈ 0.785 µM)	0.2 µg/mL (≈ 0.523 µM)			Toxic	Toxic			
CC(C)N/C(=N\c1nccn1C(C)C)Nc1ccc(Cl)c(Cl)c1		22.5 min	5.9 min	2.6 µg/mL (≈ 7.34 µM)	2.4 µg/mL (≈ 6.77 µM)	0.8 µg/mL (≈ 2.26 µM)					7.8 min	9 days	
CC(C)N/C(=N\c1ncc[nH]1)Nc1ccc(Cl)c(Cl)c1		> 60 min	37.6 min	> 5 µg/mL	> 5 µg/mL	0.6 µg/mL (≈ 1.92 µM)			Toxic	Toxic			
CC(C)(C)Cn1ccnc1/N=C(/Nc1ccc(Cl)c(Cl)c1)NC(C)(C)C		12.1 min	11.7 min	0.8 µg/mL (≈ 2.02 µM)		0.8 µg/mL (≈ 2.02 µM)	inactive	inactive					
CC(C)N/C(=N\c1nccn1Cc1ccccc1)Nc1ccc(Cl)c(Cl)c1		16 min	18 min	1.3 µg/mL (≈ 3.23 µM)	2.5 µg/mL (≈ 6.21 µM)	1.6 µg/mL (≈ 3.98 µM)	inactive	inactive					
CC(C)N/C(=N\C1=NCCN1C(C)C)Nc1ccc(Cl)c(Cl)c1		50.7 min	13.6 min	0.5 µg/mL (≈ 1.4 µM)	0.7 µg/mL (≈ 1.96 µM)	0.4 µg/mL (≈ 1.12 µM)	inactive		Toxic	Toxic			
N/C(=N\c1nccn1Cc1ccccc1)Nc1ccc(Cl)c(Cl)c1		> 60 min	37 min	> 2 µg/mL	> 2 µg/mL	> 2 µg/mL	inactive	inactive					
CC(C)N/C(=N\c1nccn1CC(C)(C)C)Nc1ccc(Cl)c(Cl)c1		20.3 min		1.1 µg/mL (≈ 2.88 µM)		1.5 µg/mL (≈ 3.92 µM)	inactive	inactive					
N/C(=N\c1ncc[nH]1)Nc1ccc(Cl)c(Cl)c1		42.5 min	23.6 min	0.5 µg/mL (≈ 1.85 µM)	2.5 µg/mL (≈ 9.26 µM)	1.4 µg/mL (≈ 5.18 µM)	inactive	inactive					
CC(C)n1ccnc1/N=C(\N)Nc1ccc(Cl)c(Cl)c1		> 60 min	27.7 min	2.8 µg/mL (≈ 8.97 µM)	2.4 µg/mL (≈ 7.69 µM)	0.7 µg/mL (≈ 2.24 µM)	Active	Active			> 60 min		
CC(C)N/C(=N\c1nccn1C(C)(C)C)Nc1ccc(Cl)c(Cl)c1		48 min	9 min	1.4 µg/mL (≈ 3.8 µM)	0.9 µg/mL (≈ 2.44 µM)	0.4 µg/mL (≈ 1.09 µM)			Toxic	Toxic			
CC(C)n1ccnc1/N=C(/NC(=O)C(C)(C)C)Nc1ccc(Cl)c(Cl)c1		> 60 min	> 60 min	> 5 µg/mL	> 5 µg/mL	> 5 µg/mL	inactive	inactive					
CC(C)(C)n1ccnc1/N=C(\N)Nc1ccc(Cl)c(Cl)c1		> 60 min	48 min	1.6 µg/mL (≈ 4.9 µM)	1.2 µg/mL (≈ 3.68 µM)	0.4 µg/mL (≈ 1.23 µM)	inactive	inactive			45 min		
CC(C)n1ccnc1/N=C(/Nc1ccc(Cl)c(Cl)c1)N1CCCCC1		27 min	19.7 min	0.5 µg/mL (≈ 1.31 µM)	0.3 µg/mL (≈ 0.789 µM)	0.3 µg/mL (≈ 0.789 µM)	inactive	inactive			7.8 min		
CC(C)n1ccnc1/N=C(/Nc1ccc(Cl)c(Cl)c1)NC(C)(C)C		40.4 min	18.2 min	1.1 µg/mL (≈ 2.99 µM)		1 µg/mL (≈ 2.72 µM)	inactive	inactive					
COc1cc(NC(C)CCCN)c2ncccc2c1 (stereo not drawn) [PRIMAQUINE]													5 days
CCC(CC)C(=O)N/C(=N/c1nccn1C(C)(C)C)Nc1ccc(Cl)c(Cl)c1		26 min	12.5 min	> 5 µg/mL	> 5 µg/mL	> 5 µg/mL	inactive						
CC(C)(C)C(=O)N/C(=N/c1nccn1C(C)(C)C)Nc1ccc(Cl)c(Cl)c1		> 60 min	> 60 min	> 5 µg/mL	> 5 µg/mL	> 5 µg/mL							
